The first test deals with PBMC. In words: Cytotoxicity against human PBMC by MTS assay. It is filed as cell-based. In short, it runs like this:
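Cells from the LPS-stimulated hPBMC assay were given MTS-[…] reagent and incubated 5-6 h until absorbance reached 0.5. Read at 490 nm. Percent cytotoxicity was calculated from mean absorbance relative to the 0.5% DMSO vehicle control.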
With `CS(=O)(=O)c1ccc(-c2ccc3ncc(S(=O)(=O)N4CCC(C#N)(c5ccccc5)CC4)n3n2)cc1`, the IC50 is above 30 µM. The same measure, in the same setting: for `N#CC1(c2ccccc2)CCN(S(=O)(=O)c2cnc3ccc(Cl)nn23)CC1` the value was above 30 µM; for `O=S(=O)(c1cnc2ccc(-c3cncc(F)c3)nn12)N1CCN(c2ccccn2)CC1`, above 30 µM; for `CS(=O)(=O)c1ccc(-c2ccc3ncc(S(=O)(=O)NCC4CCCO4)n3n2)cc1` (centres undefined), above 30 µM. On the same count and under the same terms, in the case of `O=S(=O)(NCC1CCCO1)c1cnc2ccc(-c3cncc(C(F)(F)F)c3)nn12` (centres undefined) it was above 30 µM; in that of `COc1cccc(CNS(=O)(=O)c2cnc3ccc(-c4cncc(C(F)(F)F)c4)nn23)c1`, above 30 µM; in that of `COc1cccc(CNS(=O)(=O)c2cnc3ccc(-c4ccc(OC)nc4)nn23)c1`, above 30 µM. `O=S(=O)(c1cnc2ccc(-c3cccnc3)nn12)N1CCN(c2ccccn2)CC1` had an IC50 above 30 µM.

`O=S(=O)(NCC1CCCO1)c1cnc2ccc(-c3cccnc3)nn12` (centres undefined): the IC50 was above 30 µM. On the same count and under the same terms, for `N#CC1(c2ccccc2)CCN(S(=O)(=O)c2cnc3ccc(-c4cncc(F)c4)nn23)CC1` the value was above 30 µM. On the same count and under the same terms, for `O=S(=O)(NCC1CCCO1)c1cnc2ccc(-c3cncc(F)c3)nn12` (centres undefined) the value was above 30 µM; for `NS(=O)(=O)c1cnc2ccc(Cl)nn12`, above 30 µM; for `N#CC1(c2ccccc2)CCN(S(=O)(=O)c2cnc3ccc(-c4cccnc4)nn23)CC1`, above 30 µM.

As to `O=S(=O)(c1cnc2ccc(Cl)nn12)N1CCN(c2ccccc2)CC1`, the 50% inhibitory concentration (IC50) was above 30 µM. Still for that read-out and setting: in the case of `O=S(=O)(c1cnc2ccc(Cl)nn12)N1CCN(Cc2ccccc2)CC1` it was above 30 µM; in that of `COc1cccc(CNS(=O)(=O)c2cnc3ccc(-c4ccc(S(C)(=O)=O)cc4)nn23)c1`, above 30 µM. Still for that read-out and setting: for `CCN1CCN(S(=O)(=O)c2cnc3ccc(-c4ccc(OC)cc4)nn23)CC1` the value was above 30 µM; for `CCN1CCN(S(=O)(=O)c2cnc3ccc(-c4ccc(OC)nc4)nn23)CC1`, above 30 µM; for `O=S(=O)(c1cnc2ccc(-c3cncc(C(F)(F)F)c3)nn12)N1CCN(c2ccccn2)CC1`, above 30 µM. Still for that read-out and setting: for `COc1ccc(-c2ccc3ncc(S(=O)(=O)NCC4CCCO4)n3n2)cc1` (centres undefined) the value was above 30 µM; for `COc1ccc(-c2ccc3ncc(S(=O)(=O)NCC4CCCO4)n3n2)cn1` (centres undefined), above 30 µM; for `N#CC1(c2ccccc2)CCN(S(=O)(=O)c2cnc3ccc(-c4cncc(C(F)(F)F)c4)nn23)CC1`, above 30 µM.

`Nc1ncc(-c2ccc3ncc(S(=O)(=O)N4CCN(c5ccccn5)CC4)n3n2)cc1C(F)(F)F` had an IC50 above 30 µM. On the same count and under the same terms, in the case of `CCN1CCN(S(=O)(=O)c2cnc3ccc(-c4cncc(F)c4)nn23)CC1` it was above 30 µM; in that of `COc1cccc(CNS(=O)(=O)c2cnc3ccc(-c4cncc(F)c4)nn23)c1`, above 30 µM. `O=S(=O)(c1cnc2ccc(Cl)nn12)N1CCN(c2ccccn2)CC1` showed an IC50 above 30 µM. Take `O=S(=O)(NCC1CCCO1)c1cnc2ccc(Cl)nn12` (centres undefined): the IC50 is above 30 µM. In turn, `O=S(=O)(c1cnc2ccc(-c3cccnc3)nn12)N1CCN(Cc2ccccc2)CC1` showed an IC50 above 30 µM. Same read-out and setting: in the case of `CCN1CCN(S(=O)(=O)c2cnc3ccc(-c4ccc(S(C)(=O)=O)cc4)nn23)CC1` it was above 30 µM. Take `CCN1CCN(S(=O)(=O)c2cnc3ccc(-c4cncc(C(F)(F)F)c4)nn23)CC1`: the IC50 is above 30 µM.

Take `COc1ccc(-c2ccc3ncc(S(=O)(=O)N4CCN(c5ccccn5)CC4)n3n2)cn1`: the half-inhibitory concentration (IC50) was above 30 µM. Same read-out and setting: in the case of `COc1cccc(CNS(=O)(=O)c2cnc3ccc(-c4cccnc4)nn23)c1` it was above 30 µM; in that of `COc1ccc(-c2ccc3ncc(S(=O)(=O)N4CCC(C#N)(c5ccccc5)CC4)n3n2)cc1OC`, above 30 µM. Consider `COc1cccc(CNS(=O)(=O)c2cnc3ccc(-c4cnc(N)c(C(F)(F)F)c4)nn23)c1`, for which the half-inhibitory concentration (IC50) is above 30 µM. On the same count and under the same terms, for `CS(=O)(=O)c1ccc(-c2ccc3ncc(S(=O)(=O)N4CCN(Cc5ccccc5)CC4)n3n2)cc1` the value was above 30 µM. The same measure, in the same setting: for `CS(=O)(=O)c1ccc(-c2ccc3ncc(S(=O)(=O)N4CCN(c5ccccn5)CC4)n3n2)cc1` the value was above 30 µM; for `Nc1ncc(-c2ccc3ncc(S(N)(=O)=O)n3n2)cc1C(F)(F)F`, above 30 µM; for `CCN1CCN(S(=O)(=O)c2cnc3ccc(-c4cccnc4)nn23)CC1`, above 30 µM. Still for that read-out and setting: for `CCN1CCN(S(=O)(=O)c2cnc3ccc(Cl)nn23)CC1` the value was above 30 µM; for `O=S(=O)(c1cnc2ccc(-c3cncc(F)c3)nn12)N1CCN(Cc2ccccc2)CC1`, above 30 µM. `COc1cccc(CNS(=O)(=O)c2cnc3ccc(Cl)nn23)c1` showed a half-inhibitory concentration (IC50) above 30 µM. For `COc1ccc(C2CNC(=O)C2)cc1OC1CCCC1` (centres undefined) [ROLIPRAM], the IC50 was above 30 µM.

A further test relates to L929. The experiment in a line: Cytoprotective against human TNF-alpha-induced cell death in mouse L929 cells by MTT assay. It is filed as functional, cell-based.
Compound `O=C1/C(=N/Nc2ccc(Cl)c([N+](=O)[O-])c2)C(c2ccccc2)NN1c1nc(-c2ccccc2)cs1` (centres undefined) gave an IC50 of 9 µM.

For the next test, the target named is T1, Tumor necrosis factor (Mus musculus, UniProt P06804).
T1 sequence (P06804 whole entry): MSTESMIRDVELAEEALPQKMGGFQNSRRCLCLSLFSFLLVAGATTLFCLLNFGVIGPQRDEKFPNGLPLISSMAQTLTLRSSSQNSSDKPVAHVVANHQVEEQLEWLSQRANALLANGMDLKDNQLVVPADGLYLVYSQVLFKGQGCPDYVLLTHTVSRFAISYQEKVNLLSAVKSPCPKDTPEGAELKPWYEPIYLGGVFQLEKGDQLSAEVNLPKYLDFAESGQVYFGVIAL
In words: Inhibition of mouse recombinant TNF-alpha binding to antibody preincubated for 30 mins followed by antibody addition measured after 2 hrs by ELISA.
Regarding `CCCCn1cnc(CC(c2c(O)c3ccccc3oc2=O)c2c(O)c3ccccc3oc2=O)c1Cl`, the IC50 came to 16.5 µM.

The record behind these values is ChEMBL document CHEMBL4184173, “Synthesis and in vitro evaluations of 6-(hetero)-aryl-imidazo[1,2-b]pyridazine-3-sulfonamide's as an inhibitor of TNF-α production” (Bioorg Med Chem Lett, 2018).
